Several values for one entry are separate records, joined by “and”; a condition that tells them apart may be missing. Identical values can stand only once. Blank lines part the entries; values can stand above or below the molecule they belong to.
Columns and labels:
[1] = test system: Rattus norvegicus; assay: Antiovulatory activity in CD rat assessed as blockade of ovulation at 10 mg, sc administered as six doses at 1200, 1230, 1300, 1350, 1400 and 1450 hrs during proestrus stage measured during estrus stage by dissecting microscopic analysis; format: functional
Summary of the method: (§1)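 Cycling Charles River CD rats were given six subcutaneous injections of analogue in 0.1 mL propylene glycol on the afternoon of proestrus, and controls received vehicle alone. Rats were killed the next morning (estrus). Ovulating animals were scored and ova in the oviducts were counted under a dissecting microscope.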

[2] = test system: Rattus norvegicus; assay: Antiovulatory activity in sc dosed CD rat assessed as blockade of ovulation administered as six doses at 1200, 1230, 1300, 1350, 1400 and 1450 hrs during proestrus stage measured during estrus stage by dissecting microscopic analysis; format: functional; summary of the method: as §1
[3] = molecular target: T1, Gonadotropin-releasing hormone receptor (Rattus norvegicus) (UniProt P30969); assay: In vitro antagonist activity at GNRHR in CD rat anterior pituitary gland assessed as inhibition of LH-RH-stimulated LH release at compound to LH-RH molar ratio of 500 after 4 hrs by radioimmunoassay; details: concentration not given here
T1 sequence (whole entry): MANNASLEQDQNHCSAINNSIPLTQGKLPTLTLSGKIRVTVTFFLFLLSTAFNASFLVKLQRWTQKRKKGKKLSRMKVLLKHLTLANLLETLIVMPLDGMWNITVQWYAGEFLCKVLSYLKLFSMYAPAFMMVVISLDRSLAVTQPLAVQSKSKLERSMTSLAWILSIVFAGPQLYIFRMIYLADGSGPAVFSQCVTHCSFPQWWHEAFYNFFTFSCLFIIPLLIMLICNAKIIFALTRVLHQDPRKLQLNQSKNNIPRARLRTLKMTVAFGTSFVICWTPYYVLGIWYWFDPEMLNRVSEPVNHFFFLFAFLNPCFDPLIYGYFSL
Summary of the method: (§2)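 Anterior pituitaries from diestrus CD rats (200-250 g) were dissociated enzymatically (collagenase, hyaluronidase, then Viokase). Cells were cultured 4 days at 1.67 × 10^5 cells/mL in DME with 10% horse serum and 2.5% fetal calf serum, then washed serum-free. Duplicate cultures received LH-RH (2-5 × 10^-10 M) with a single analogue concentration in serum-free DME for 4 h at 37 °C. LH in the medium was measured by RIA and reported as % inhibition of LH-RH-stimulated release.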

[4] = molecular target: T1, Gonadotropin-releasing hormone receptor (Rattus norvegicus); assay: In vitro antagonist activity at GNRHR in CD rat anterior pituitary gland assessed as ratio of molar concentration of compound to LH-RH for inhibition of LH-RH-stimulated LH release after 4 hrs by radioimmunoassay
Summary of the method: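 Monolayers were cultured 4 days from dissociated anterior pituitary cells of diestrus CD rats. They were exposed in duplicate to LH-RH (2-5 × 10^-10 M) plus multiple analogue concentrations in serum-free DME for 4 h at 37 °C. LH in the medium was measured by radioimmunoassay. The ED50 molar ratio is the analogue:LH-RH molar ratio giving 50% inhibition of LH-RH-stimulated LH release.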

[5] = test system: Rattus norvegicus; assay: Antiovulatory activity in CD rat assessed as blockade of ovulation at 0.3 mg, sc administered as six doses at 1200, 1230, 1300, 1350, 1400 and 1450 hrs during proestrus stage measured during estrus stage by dissecting microscopic analysis; format: functional; summary of the method: as §1
[6] = molecular target: T1, Gonadotropin-releasing hormone receptor (Rattus norvegicus); assay: In vitro antagonist activity at GNRHR in CD rat anterior pituitary gland assessed as inhibition of LH-RH-stimulated LH release at compound to LH-RH molar ratio of 20 after 4 hrs by radioimmunoassay; details: concentration not given here; summary of the method: as §2
[7] = molecular target: T1, Gonadotropin-releasing hormone receptor (Rattus norvegicus); assay: In vitro antagonist activity at GNRHR in CD rat anterior pituitary gland assessed as inhibition of LH-RH-stimulated LH release at compound to LH-RH molar ratio of 1.7 after 4 hrs by radioimmunoassay; details: concentration not given here; summary of the method: as §2
[8] = molecular target: T1, Gonadotropin-releasing hormone receptor (Rattus norvegicus); assay: In vitro antagonist activity at GNRHR in CD rat anterior pituitary gland assessed as inhibition of LH-RH-stimulated LH release at compound to LH-RH molar ratio of 28 after 4 hrs by radioimmunoassay; details: concentration not given here; summary of the method: as §2
[9] = molecular target: T1, Gonadotropin-releasing hormone receptor (Rattus norvegicus); assay: In vitro antagonist activity at GNRHR in CD rat anterior pituitary gland assessed as inhibition of LH-RH-stimulated LH release at compound to LH-RH molar ratio of 5 after 4 hrs by radioimmunoassay; details: concentration not given here; summary of the method: as §2
[10] = molecular target: T1, Gonadotropin-releasing hormone receptor (Rattus norvegicus); assay: In vitro antagonist activity at GNRHR in CD rat anterior pituitary gland assessed as inhibition of LH-RH-stimulated LH release at compound to LH-RH molar ratio of 100 after 4 hrs by radioimmunoassay; details: concentration not given here; summary of the method: as §2
[11] = molecular target: T1, Gonadotropin-releasing hormone receptor (Rattus norvegicus); assay: In vitro antagonist activity at GNRHR in CD rat anterior pituitary gland assessed as inhibition of LH-RH-stimulated LH release at compound to LH-RH molar ratio of 40 after 4 hrs by radioimmunoassay; details: concentration not given here; summary of the method: as §2
[12] = test system: Rattus norvegicus; assay: Antiovulatory activity in CD rat assessed as blockade of ovulation at 0.1 mg, sc administered as six doses at 1200, 1230, 1300, 1350, 1400 and 1450 hrs during proestrus stage measured during estrus stage by dissecting microscopic analysis; format: functional; summary of the method: as §1
[13] = Solubility of the compound in water; format: physicochemical
[14] = Solubility of the compound in 0.9% sodium chloride; format: physicochemical

Compound: CCNC(=O)[C@@H]1CCCN1C(=O)[C@H](CCCNC(=N)N)NC(=O)[C@H](CC(C)C)NC(=O)[C@@H](Cc1ccccc1)NC(=O)[C@H](Cc1ccc(O)cc1)NC(=O)[C@H](CO)NC(=O)[C@H](Cc1c[nH]c2ccccc12)NC(=O)[C@H](CCC(N)=O)NC(=O)OCc1ccccc1.Cl
inhibition (INH) [1]: 0% | ED50 [2]: >10 mg

inhibition [3]: 98% | ED50 [4]: 76 molar ratio
Compound: CC(C)C[C@H](NC(=O)[C@@H](Cc1ccccc1)NC(=O)[C@H](Cc1ccc(O)cc1)NC(=O)[C@H](CO)NC(=O)[C@H](Cc1c[nH]c2ccccc12)NC(=O)[C@@H](Cc1ccccc1)NC(=O)[C@@H]1CCC(=O)N1)C(=O)N[C@@H](CCCNC(=N)N)C(=O)N1CCC[C@H]1C(=O)NCC(N)=O.Cl
inhibition (INH) [5]: 100% | ED50 [2]: 0.1 mg

inhibition [6]: 71% | inhibition [7]: 64% | ED50 [4]: 1.3 molar ratio and 2 molar ratio
Compound: CC(C)C[C@H](NC(=O)[C@@H](Cc1c[nH]c2ccccc12)NC(=O)[C@H](Cc1ccc(O)cc1)NC(=O)[C@H](CO)NC(=O)[C@H](Cc1c[nH]c2ccccc12)NC(=O)[C@H](COCc1ccccc1)NC(=O)OC(C)(C)C)C(=O)N[C@@H](CCCNC(=N)N)C(=O)N1CCC[C@H]1C(=O)NCC(N)=O

inhibition [8]: 82% | inhibition [9]: 77%
Compound: CCNC(=O)[C@@H]1CCCN1C(=O)[C@H](CCCNC(=N)N)NC(=O)[C@H](CC(C)C)NC(=O)[C@H](NC(=O)[C@H](Cc1ccc(O)cc1)NC(=O)[C@H](CO)NC(=O)[C@H](Cc1c[nH]c2ccccc12)NC(=O)[C@H](CCC(N)=O)NC(=O)OCc1ccccc1)[C@@H](O)c1ccccc1

inhibition [10]: 70% | inhibition [11]: 70% | ED50 [4]: 12.8 molar ratio and 7.7 molar ratio
Compound: CCNC(=O)[C@@H]1CCCN1C(=O)[C@H](CCCNC(=N)N)NC(=O)[C@H](CC(C)C)NC(=O)[C@@H](Cc1ccccc1)NC(=O)[C@H](Cc1ccc(O)cc1)NC(=O)[C@H](CO)NC(=O)[C@H](Cc1c[nH]c2ccccc12)NC(=O)[C@H](CCC(N)=O)NC(=O)OCc1ccccc1

solubility [13]: 3000 µg/mL | solubility [14]: 16 µg/mL
Compound: CC(=O)O.CC(C)C[C@H](NC(=O)[C@@H](Cc1c[nH]c2ccccc12)NC(=O)[C@H](Cc1ccc(O)cc1)NC(=O)[C@H](CO)NC(=O)[C@H](Cc1c[nH]c2ccccc12)NC(=O)[C@H](COCc1ccccc1)NC(=O)OC(C)(C)C)C(=O)N[C@@H](CCCNC(=N)N)C(=O)N1CCC[C@H]1C(=O)NCC(N)=O
inhibition (INH) [12]: 100% | ED50 [2]: 0.05 mg
